# Measurements taken from ChEMBL document CHEMBL4346672, “Antimicrobial and KPC/AmpC inhibitory activity of functionalized benzosiloxaboroles” (Eur J Med Chem, 2019).
# Active and inactive are the calls of the source. No cut-off for these calls is given here.
# Experiments:
# Klebsiella pneumoniae [1] = assay: Inhibition of beta lactamase KPC-3 in Klebsiella pneumoniae 83 assessed as potentiation of ceftazidime-induced antibacterial activity by measuring ceftazidime MIC at 16 mg/L incubated for 18 hrs by broth dilution method (reference value: >[…] mg/L)
# Klebsiella pneumoniae [2] = assay: Inhibition of beta lactamase CMY-2 in Klebsiella pneumoniae 78 assessed as potentiation of ceftazidime-induced antibacterial activity by measuring ceftazidime MIC at 16 mg/L incubated for 18 hrs by broth dilution method (reference value: >[…] mg/L)
# Pseudomonas aeruginosa [3] = assay: Inhibition of beta lactamase AmpC in Pseudomonas aeruginosa 700 assessed as potentiation of ceftazidime-induced antibacterial activity by measuring ceftazidime MIC at 16 mg/L incubated for 18 hrs by broth dilution method (reference value: >[…] mg/L)
# Klebsiella pneumoniae [4] = assay: Inhibition of beta lactamase KPC-3 in Klebsiella pneumoniae 83 assessed as potentiation of meropenem-induced antibacterial activity by measuring meropenem MIC at 16 mg/L incubated for 18 hrs by broth dilution method (reference value: […] mg/L)
# Pseudomonas aeruginosa [5] = assay: Inhibition of beta lactamase AmpC in Pseudomonas aeruginosa MUW 700 assessed as potentiation of ceftazidime-induced antibacterial activity by measuring diameter of zone inhibition at 0.3 mg incubated for 18 hrs in presence of 30 ug ceftazidime by CLSI disc diffusion method (Rvb=11 mm)
# In short: (§1)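 AmpC combination disc test on Mueller-Hinton agar, following EUCAST guidance and Yagi et al. Inhibition zones were compared between a CAZ-30 disc and a ceftazidime disc plus agent or PBA, each at 0.3 mg per disc. Plates were incubated at 35 °C for 18 h. A zone difference of at least 5 mm was counted as inhibition.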
# [6] = tested on: Klebsiella pneumoniae ATCC BAA-1705; assay: Inhibition of beta lactamase KPC-2 in Klebsiella pneumoniae ATCC BAA 1705 assessed as potentiation of meropenem-induced antibacterial activity by measuring meropenem MIC at 16 mg/L incubated for 18 hrs by broth dilution method (reference value: […] mg/L)
# [7] = molecular target: Class A carbapenemase KPC-2 (Escherichia coli) (UniProt A8DS27); assay: Inhibition of beta lactamase KPC-2 in Escherichia coli 76 assessed as potentiation of ceftazidime-induced antibacterial activity by measuring ceftazidime MIC at 16 mg/L incubated for 18 hrs by broth dilution method (reference value: >[…] mg/L)
# Escherichia coli [8] = assay: Inhibition of beta lactamase CMY-2 in Escherichia coli 77 assessed as potentiation of ceftazidime-induced antibacterial activity by measuring ceftazidime MIC at 16 mg/L incubated for 18 hrs by broth dilution method (reference value: […] mg/L)
# Pseudomonas aeruginosa [9] = assay: Inhibition of beta lactamase VIM in Pseudomonas aeruginosa 698 assessed as potentiation of ceftazidime-induced antibacterial activity by measuring ceftazidime MIC at 16 mg/L incubated for 18 hrs by broth dilution method (reference value: […] mg/L)
# [10] = molecular target: Class A carbapenemase KPC-2 (Escherichia coli) (UniProt A8DS27); assay: Inhibition of beta lactamase KPC-2 in Escherichia coli 76 assessed as potentiation of meropenem-induced antibacterial activity by measuring meropenem MIC at 16 mg/L incubated for 18 hrs by broth dilution method (reference value: >[…] mg/L)
# Escherichia coli [11] = assay: Inhibition of beta lactamase KPC-3 in Escherichia coli 82 TR assessed as potentiation of ceftazidime-induced antibacterial activity by measuring ceftazidime MIC at 16 mg/L incubated for 18 hrs by broth dilution method (reference value: […] mg/L)
# Acinetobacter baumannii [12] = assay: Inhibition of beta lactamase OXA-24 in Acinetobacter baumannii 181 assessed as potentiation of ceftazidime-induced antibacterial activity by measuring ceftazidime MIC at 16 mg/L incubated for 18 hrs by broth dilution method (reference value: >[…] mg/L)
# [13] = tested on: Klebsiella pneumoniae ATCC BAA-1705; assay: Inhibition of beta lactamase KPC-2 in Klebsiella pneumoniae ATCC BAA 1705 assessed as potentiation of ceftazidime-induced antibacterial activity by measuring ceftazidime MIC at 16 mg/L incubated for 18 hrs by broth dilution method
# [14] = tested on: Klebsiella pneumoniae 700603; assay: (§2) Inhibition of extended-spectrum beta lactamase in Klebsiella pneumoniae ATCC 700603 assessed as potentiation of cefotaxime-induced antibacterial activity by measuring diameter of zone inhibition at 0.3 mg incubated for 18 hrs in presence of 10 ug cefotaxime by CLSI disc diffusion method (Rvb=19 mm)
# In short: (§3)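 EUCAST ESBL combination disc test on Mueller-Hinton agar. Zones were compared between a ceftazidime or cefotaxime disc alone and the same disc plus agent at 0.3 mg per disc. Clavulanic acid discs at 0.01 mg per disc served as reference. Plates were incubated at 35 °C for 18 h. A difference of at least 5 mm was counted as inhibition.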
# Klebsiella pneumoniae [15] = assay: Inhibition of beta lactamase KPC-2 in Klebsiella pneumoniae 75 assessed as potentiation of meropenem-induced antibacterial activity by measuring meropenem MIC at 16 mg/L incubated for 18 hrs by broth dilution method (reference value: […] mg/L)
# Escherichia coli [16] = assay: Inhibition of beta lactamase KPC-3 in Escherichia coli 82 TR assessed as potentiation of meropenem-induced antibacterial activity by measuring meropenem MIC at 16 mg/L incubated for 18 hrs by broth dilution method (reference value: 2 mg/L)
# [17] = tested on: Klebsiella pneumoniae ATCC BAA-1705; assay: Inhibition of beta lactamase KPC in Klebsiella pneumoniae ATCC BAA 1705 assessed as potentiation of meropenem-induced antibacterial activity by measuring diameter of zone inhibition at 0.3 mg incubated for 18 hrs in presence of 10 ug meropenem by CLSI disc diffusion method (Rvb=[…] mm)
# [18] = tested on: Klebsiella pneumoniae 700603; assay: as §2, with “ceftazidime-induced” for “cefotaxime-induced”, “ceftazidime” for “cefotaxime”, “(Rvb=13” for “(Rvb=19”; in short: as §3
# Klebsiella pneumoniae [19] = assay: Inhibition of beta lactamase KPC-3 in Klebsiella pneumoniae 81 assessed as potentiation of meropenem-induced antibacterial activity by measuring meropenem MIC at 16 mg/L incubated for 18 hrs by broth dilution method (reference value: […] mg/L)
# Klebsiella pneumoniae [20] = assay: Inhibition of beta lactamase SHV-12 in Klebsiella pneumoniae ATCC 700603 assessed as potentiation of ceftazidime-induced antibacterial activity by measuring ceftazidime MIC at 16 mg/L incubated for 18 hrs by broth dilution method (reference value: […] mg/L)
# Acinetobacter baumannii [21] = assay: Inhibition of beta lactamase OXA-24 in Acinetobacter baumannii 181 assessed as potentiation of meropenem-induced antibacterial activity by measuring meropenem MIC at 16 mg/L incubated for 18 hrs by broth dilution method (reference value: […] mg/L)
# Escherichia coli [22] = assay: Inhibition of beta lactamase CMY-2 in Escherichia coli 77 assessed as potentiation of ceftazidime-induced antibacterial activity by measuring diameter of zone inhibition at 0.3 mg incubated for 18 hrs in presence of 30 ug ceftazidime by CLSI disc diffusion method (Rvb=13 mm); in short: as §1
# Klebsiella pneumoniae [23] = assay: Inhibition of beta lactamase KPC-2 in Klebsiella pneumoniae 75 assessed as potentiation of ceftazidime-induced antibacterial activity by measuring ceftazidime MIC at 16 mg/L incubated for 18 hrs by broth dilution method (reference value: […] mg/L)
# Pseudomonas aeruginosa [24] = assay: Inhibition of beta lactamase OXA-15 in Pseudomonas aeruginosa 852 assessed as potentiation of ceftazidime-induced antibacterial activity by measuring ceftazidime MIC at 16 mg/L incubated for 18 hrs by broth dilution method (reference value: >[…] mg/L)
# Klebsiella pneumoniae [25] = assay: Inhibition of beta lactamase KPC-3 in Klebsiella pneumoniae 81 assessed as potentiation of ceftazidime-induced antibacterial activity by measuring ceftazidime MIC at 16 mg/L incubated for 18 hrs by broth dilution method (reference value: >[…] mg/L)
# Candida albicans = assay: Antifungal activity against Candida albicans ATCC 90028 assessed as diameter of zone inhibition incubated for 24 hrs by CLSI disc diffusion method; assay type: functional
# In short: (§4)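 Yeast disc diffusion on Mueller-Hinton agar supplemented with 2% glucose and 0.5 mg/L methylene blue. Compounds in DMSO. Yeasts subcultured on Sabouraud dextrose agar before testing. Zones read after 35 °C, 24 h.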
# Klebsiella pneumoniae [26] = details: ATCC 13883
# Staphylococcus aureus = assay: Antibacterial activity against Staphylococcus aureus ATCC 6538P assessed as diameter of zone inhibition measured after 18 hrs by CLSI disc diffusion method; assay type: functional
# In short: (§5)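 Disc diffusion on Mueller-Hinton II agar. Compounds dissolved in DMSO. Strains stored at -80 °C and subcultured twice on tryptic soy agar before testing. Inhibition zones read after 35 °C, 18 h.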
# Candida tropicalis = assay: Antifungal activity against Candida tropicalis IBA 171 assessed as diameter of zone inhibition incubated for 24 hrs by CLSI disc diffusion method; assay type: functional; in short: as §4
# [27] = Dissociation constant, pKa1 of compound in 0.1 M NaOH by potentiometric analysis; assay type: physicochemical
# Saccharomyces cerevisiae = assay: Antifungal activity against Saccharomyces cerevisiae ATCC 9763 diameter of zone inhibition incubated for 24 hrs by CLSI disc diffusion method; assay type: functional
# In short: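 Disc-diffusion run on Mueller-Hinton II agar with 2% glucose and 0.5 mg/L methylene blue, using compounds in DMSO. Yeast was precultured on Sabouraud dextrose agar (24–48 h, 30 °C). Zones read after 24 h at 35 °C.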
# Escherichia coli [28] = assay: Antibacterial activity against Escherichia coli ATCC 25922 assessed as diameter of zone inhibition measured after 18 hrs by CLSI disc diffusion method; assay type: functional; in short: as §5
# [29] = tested on: Staphylococcus epidermidis; assay: Antibacterial activity against Staphylococcus epidermidis ATCC 12228 assessed as diameter of zone inhibition measured after 18 hrs by CLSI disc diffusion method; assay type: functional; in short: as §5
# Serratia marcescens = details: ATCC 13880
# Pichia kudriavzevii = assay: Antifungal activity against Candida krusei ATCC 6258 assessed as diameter of zone inhibition incubated for 24 hrs by CLSI disc diffusion method; assay type: functional; in short: as §4
# [30] = tested on: Stenotrophomonas maltophilia; assay: Antibacterial activity against Stenotrophomonas maltophilia ATCC 13637 assessed as diameter of zone inhibition measured after 18 hrs by CLSI disc diffusion method; assay type: functional; in short: as §5
# Burkholderia cepacia = assay: Antibacterial activity against Burkholderia cepacia ATCC 25416 assessed as diameter of zone inhibition measured after 18 hrs by CLSI disc diffusion method; assay type: functional; in short: as §5
# Enterococcus faecalis = assay: Antibacterial activity against Enterococcus faecalis ATCC 29212 assessed as diameter of zone inhibition measured after 18 hrs by CLSI disc diffusion method; assay type: functional; in short: as §5
# [31] = tested on: Bordetella bronchiseptica; assay: Antibacterial activity against Bordetella bronchiseptica ATCC 4617 assessed as diameter of zone inhibition measured after 18 hrs by CLSI disc diffusion method; assay type: functional; in short: as §5
# [32] = tested on: Meyerozyma guilliermondii; assay: Antifungal activity against Candida guilliermondii IBA 155 assessed as diameter of zone inhibition incubated for 24 hrs by CLSI disc diffusion method; assay type: functional; in short: as §4
# Enterobacter cloacae = assay: Antibacterial activity against Enterobacter cloacae DSM 6234 assessed as diameter of zone inhibition measured after 18 hrs by CLSI disc diffusion method; assay type: functional; in short: as §5
# Bacillus subtilis = assay: Antibacterial activity against Bacillus subtilis ATCC 6633 assessed as diameter of zone inhibition measured after 18 hrs by CLSI disc diffusion method; assay type: functional; in short: as §5
# Proteus mirabilis = assay: Antibacterial activity against Proteus mirabilis ATCC 12453 assessed as diameter of zone inhibition measured after 18 hrs by CLSI disc diffusion method; assay type: functional; in short: as §5
# Candida parapsilosis = assay: Antifungal activity against Candida parapsilosis ATCC 22019 assessed as diameter of zone inhibition incubated for 24 hrs by CLSI disc diffusion method; assay type: functional; in short: as §4
# Enterococcus faecium = assay: Antibacterial activity against Enterococcus faecium ATCC 6057 assessed as diameter of zone inhibition measured after 18 hrs by CLSI disc diffusion method; assay type: functional; in short: as §5
# Pseudomonas aeruginosa [33] = assay: Antibacterial activity against Pseudomonas aeruginosa ATCC 27853 assessed as diameter of zone inhibition measured after 18 hrs by CLSI disc diffusion method; assay type: functional, organism-based; in short: as §5
# Acinetobacter baumannii [34] = assay: Antibacterial activity against Acinetobacter baumannii ATCC 19606 assessed as diameter of zone inhibition measured after 18 hrs by CLSI disc diffusion method; assay type: functional; in short: as §5
smiles,measurement,setting,value
OB(O)c1ccccc1,MIC,Klebsiella pneumoniae [1],16 µg/mL
same,MIC,Klebsiella pneumoniae [2],32 µg/mL
same,MIC,Pseudomonas aeruginosa [3],8 µg/mL
same,MIC,Klebsiella pneumoniae [4],8 µg/mL
same,inhibition zone (IZ),Pseudomonas aeruginosa [5],22 mm
same,MIC,[6],16 µg/mL
same,MIC,[7],> 64 µg/mL
same,MIC,Escherichia coli [8],8 µg/mL
same,MIC,Pseudomonas aeruginosa [9],64 µg/mL
same,MIC,[10],32 µg/mL
same,MIC,Escherichia coli [11],8 µg/mL
same,MIC,Acinetobacter baumannii [12],> 64 µg/mL
same,MIC,[13],32 µg/mL
same,inhibition zone (IZ),[14],19 mm
same,MIC,Klebsiella pneumoniae [15],16 µg/mL
same,MIC,Escherichia coli [16],0.25 µg/mL
same,inhibition zone (IZ),[17],22 mm
same,inhibition zone (IZ),[18],14 mm
same,MIC,Klebsiella pneumoniae [19],2 µg/mL
same,MIC,Klebsiella pneumoniae [20],64 µg/mL
same,MIC,Acinetobacter baumannii [21],> 64 µg/mL
same,inhibition zone (IZ),Escherichia coli [22],24 mm
same,MIC,Klebsiella pneumoniae [23],16 µg/mL
same,MIC,Pseudomonas aeruginosa [24],> 64 µg/mL
same,MIC,Klebsiella pneumoniae [25],16 µg/mL
C[Si]1(C)OB(O)c2cccc(Br)c21,diameter of the inhibition zone (DIZ),Candida albicans,17 mm
same,DIZ,Klebsiella pneumoniae [26],inactive
same,diameter of the inhibition zone (DIZ),Staphylococcus aureus,35 mm
same,diameter of the inhibition zone (DIZ),Candida tropicalis,14 mm
same,pKa,[27],6.5
same,diameter of the inhibition zone (DIZ),Saccharomyces cerevisiae,30 mm
same,diameter of the inhibition zone (DIZ),Escherichia coli [28],inactive
same,diameter of the inhibition zone (DIZ),[29],30 mm
same,DIZ,Serratia marcescens,inactive
same,diameter of the inhibition zone (DIZ),Pichia kudriavzevii,24 mm
same,diameter of the inhibition zone (DIZ),[30],13 mm
same,diameter of the inhibition zone (DIZ),Burkholderia cepacia,inactive
same,diameter of the inhibition zone (DIZ),Enterococcus faecalis,16 mm
same,diameter of the inhibition zone (DIZ),[31],inactive
same,diameter of the inhibition zone (DIZ),[32],25 mm
same,diameter of the inhibition zone (DIZ),Enterobacter cloacae,inactive
same,diameter of the inhibition zone (DIZ),Bacillus subtilis,30 mm
same,diameter of the inhibition zone (DIZ),Proteus mirabilis,15 mm
same,diameter of the inhibition zone (DIZ),Candida parapsilosis,12 mm
same,diameter of the inhibition zone (DIZ),Enterococcus faecium,24 mm
same,diameter of the inhibition zone (DIZ),Pseudomonas aeruginosa [33],inactive
same,diameter of the inhibition zone (DIZ),Acinetobacter baumannii [34],inactive
